Only some compounds are listed: those with a hit (about 2.1% of all), similar ones and a draw of the others.
INS promoter inh: TRM-6 insulin promoter activity inhibition. TRM-6 cells (human fetal islet line), insulin promoter-eGFP reporter, imaging; reporter expression induced with tamoxifen. inhibition, % at 2 µM. 130,000 compounds, 0.9% hits. AID 1273;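 active = inhibition above the mean plus 3 SD, with well images judged a real hit on visual review, cut at about 60% in these data, passing the limit was not always enough; inconclusive = inhibition over the cutoff but images rejected on review; inactive = inhibition not above the cutoff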
Insulin prom up: MIN6 insulin promoter up-regulation; MIN6 insulin promoter-GFP reporter, high-content imaging; active compounds read high; z-score at 5 µM; 190,000 compounds, 0.3% hits; AID 1625;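 active = z-score above 3 at 5 µM with at least 500 cells counted in the well; inconclusive = wells under 500 cells, flagged as cytotoxic or low count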
PERK inh: blocks human PERK kinase. CHO PERK-DD fusion, SEAP luminescence translation reporter. inhibition, % at 5.6 µM. 220,000 compounds, 0.17% hits. AID 1416;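 active = inhibition above the mean inhibition of all tested compounds plus 3 SD, set separately per screening campaign, cut at about 2.9% in these data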;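 note: PERK kinase domain activated by AP20187 dimerizer at 100 nM; 0% = DMSO with dimerizer and 100% = rapamycin at 8.4 µM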
Autophagy HCS: alters autophagy in cells. MEF GFP-LC3 puncta imaging; test concentration mostly 10 µM. calls only at 10 µM (by protocol). 190,000 compounds, 0.98% hits. AID 463193;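 active = percentage of spot-positive cells more than 3 SD above its plate mean, without a fluorescence outlier flag or 80% toxicity; inconclusive = no clear call, values can overlap the other calls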;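 note: spot-positive cell cutoff set from DMSO-treated cells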
Dynein cargo inh: blocks dynein driven cargo transport along microtubules; z-score, hits read low; 220,000 compounds, 0.47% hits; 3617.4 mouse cells, GR-EGFP nuclear translocation imaging; test concentration mostly 20 µM; stimulated with dexamethasone, 1 µM; active compounds read low;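 active = plate z-score of nuclear minus cytoplasmic receptor signal below a set negative limit, without overly bright fluorescence or cell loss, cut at about -3.5 in these data, passing the limit was not always enough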;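 note: z-score of nuclear minus cytoplasmic ring GR-EGFP intensity difference per well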
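Buffer or medium: tet-free, stripped-serum medium; Also added: dexamethasone, 1.0 µM final; Technique: high-content fluorescence imaging after fixation; Times: 48 h induction, 1 h compound, 30 min dex at 37 °C; Read-out: per-cell GR-EGFP intensity, nucleus versus surrounding cytoplasmic ring, well-averaged.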
Active calls of the source: *; i = inactive; ? = inconclusive; nt = not tested or not shown; + = active, no number; ! = not active in a repeat.

SMILES	INS promoter inh	Insulin prom up	PERK inh	Autophagy HCS	Dynein cargo inh
O=C(Nc1ccc2cn[nH]c2c1)c1c(Cl)cccc1Cl	nt	-1	0	i	-0.5
O=C(Nc1ccc(Cl)cc1C(=O)NCC1CCCO1)c1ccco1 (stereo not given)	75*	-0.01	-1	i	0.48
Cc1[nH]c2ccccc2c1/C=C/c1nc2ccccc2c(=O)n1-c1ccc([N+](=O)[O-])cc1	-24	0.05	1	+	-0.19
COc1cccc(N2CCN(c3ncnc4c3cnn4-c3ccc(C)cc3C)CC2)c1	nt	0.31	1	+	-1.2
CCCCCCC(=O)Nc1ccc(C(=O)N/N=C/c2cccnc2)cc1	nt	0.86	0	i	0.018
O=Cc1ccc(-c2ccc(Cl)cc2Cl)[nH]1	nt	0.72	4.2*	i	0.61
Cc1ccc(-c2[nH]ncc2/C=N/n2c(COc3ccccc3)nc3ccccc3c2=O)cc1	nt	-0.73	0	+	0.98
CC(C)NS(=O)(=O)c1ccc(CCC(=O)Nc2ccc3c(c2)OCO3)cc1	-479	nt	1	i	0.54
CCOc1cc(/C=N/NC(N)=O)cc(Br)c1OCC(=O)Nc1ccccc1C	31	nt	-1	i	0.15
COC1=C(Nc2ccccc2OC)C(=O)c2ccccc2C1=O	nt	-0.28	-1	nt	0.44
Cc1nn(CC#N)c(=O)n1-c1ccc(Cl)cc1	nt	0.52	1	+	-0.16
O=C(c1ccc(Br)s1)N1CCN(c2ncccn2)CC1	19	-0.35	0	i	0.2
CN1CCN(CC(O)COc2ccc(Cl)cc2)CC1 (stereo not given)	-3	nt	1	i	-0.46
COc1ccc(C(=O)NC(CC(=O)O)c2cc([N+](=O)[O-])ccc2Cl)c(SC)c1 (stereo not given)	0	nt	2	i	-0.8
O=C(CCN1CCC(c2ccccc2)C1)c1cccs1 (stereo not given)	35	0.26	1	i	-0.68
Cc1ccc(C(=O)Cn2c(C(=O)/C=C/c3ccccc3)nc3ccccc32)cc1	38	nt	1	i	1.1
Cc1oc(-c2ccccc2F)nc1CN1CCC(C(=O)NC2CCCc3ccccc32)CC1 (stereo not given)	86*	-0.76	1	i	0.061
CCCC(=O)Nc1cc(C(F)(F)F)ccc1N1CCOCC1	25	0.36	-1	i	-0.46
O=C(Nc1nc2ccccc2n1Cc1ccccc1)c1ccc(COc2ccccc2[N+](=O)[O-])o1	25	nt	-1	+	2.8
O=C(Nc1cc(S(=O)(=O)N2CCCCC2)ccc1Cl)c1ccccc1NS(=O)(=O)c1ccc(F)cc1	i	-2	-2	+	0.55
COc1cc(S(=O)(=O)NCCCN2CCOCC2)ccc1Cl	12	0.49	2.9*	i	-0.49
Clc1nnc(N/N=C/c2ccccc2)c2ccccc12	58	0.06	0	i	1.4
O=C(c1ccccc1)c1coc2c1C(=O)c1ccccc1C2=O	-80	0.05	1	i	0.4
CCSc1nnc(NC(=O)C(C)(C)C)s1	77*	-0.34	0	i	1.1
Cc1[nH]n(-c2ccccc2)c(=O)c1C(C[N+](=O)[O-])c1ccccc1Cl (stereo not given)	-50	0.19	1	i	-1.7
SMILES	INS promoter inh	Insulin prom up	PERK inh	Autophagy HCS	Dynein cargo inh
O=C(O)c1ccc2c(=O)[nH]c(CCl)nc2c1	nt	0	0	i	1.2
Cc1c(N=C2C=C(Br)C(=O)C(Br)=C2)c(=O)n(-c2ccccc2)n1C	-56	-0.36	0	i	-0.042
C/C(=N\N1CCN(C)CC1)c1ccc(OC(F)F)cc1	75*	0.05	1	+	0.17
O=[N+]([O-])c1cccc(-c2nnc3ccccn23)c1	nt	0.03	0	nt	0.57
CC1CCC(C(C)C)C(OC(=O)Cn2c(-c3ccc(Br)cc3)[n+](C)c3ccccc32)C1 (stereo not given)	0	-1.9	0	+!	0.65
CCOc1ccc(N=C2NC(=O)S/C2=C\c2ccc(OC)cc2)cc1	3	nt	0	+	-0.55
Cc1cc2oc(C(=O)Nc3ccc(S(=O)(=O)Nc4onc(C)c4C)cc3)cc(=O)c2cc1Cl	nt	-0.04	1	nt	0.81
O=C(c1ccc(Br)o1)N1CCN(c2ccccc2F)CC1	33	0.21	1	+	-0.81
NS(=O)(=O)c1ccc(-c2ccc(/C=N/Nc3ccc(C(=O)O)cc3)o2)cc1	nt	nt	3.0*	nt	-0.026
COc1ccc(C2(CNC(=O)Cc3ccc(OC)c(OC)c3)CCOCC2)cc1	8	-1.1	0	i	-0.024
O=C(CSc1nc2ccccc2[nH]1)Nc1c(F)cccc1F	89*	1.3	0	i	-0.22
Cc1cc(C)n(-c2nncn2NC(=O)c2ccc(Cl)cc2O)n1	nt	2.2	-2	i	3.5
Cn1nc(-c2ccccc2)c2nc3ccccc3nc21	-150	1.8	1	+	-0.41
O=c1/c(=C\c2cccn2-c2ccccc2)sc2nc3ccccc3n12	7	1.4	1	+	-0.79
C=CCn1c(SCC(=O)N2CCN(c3ccccc3)CC2)nnc1-c1ccco1	77*	-0.33	-2	i	2.7
Oc1c(N=Nc2ccccn2)ccc2ccccc12	26	?	0	+	-0.74
Cc1c2cnn(-c3ccccc3)c(=O)c2c(C)n1CCCC(=O)NCCN1CCN(C)CC1	nt	0.34	3.7*	nt	0.3
O=C(c1ccccc1)C(CCC(CN1CCOCC1)C(=O)c1ccccc1)CN1CCOCC1 (stereo not given)	-4	0.54	-1	i	-6.1*
CC1CCCCN1S(=O)(=O)c1ccc(C(=O)Nc2sccc2C(N)=O)cc1 (stereo not given)	nt	2.1	0	+	-0.25
FC(F)(F)c1ccccc1NC(=S)N1CCc2ccccc2C1	nt	-2.2	0	+	-0.92
CN(C)S(=O)(=O)Oc1cccc(C(=O)Nc2ccc([N+](=O)[O-])cc2)c1	-7	3.4*	0	i	0.7
O=C(O)C1CCN(C(=O)NC2CCCCC2)CC1	nt	1.5	2.9*	i	-0.13
Cc1ccccc1-c1nn(-c2ccc(F)cc2F)cc1CNCCCN(C)C	nt	-0.42	2	i	0.19
CCn1c(SCC(=O)Nc2ccccc2)nnc1-c1cccs1	nt	0.15	1	nt	-0.41
CCN1CCN(C(=O)CCCn2c(C)c3cnn(-c4ccccc4)c(=O)c3c2C)CC1	nt	-1.5	1	i	-0.018
SMILES	INS promoter inh	Insulin prom up	PERK inh	Autophagy HCS	Dynein cargo inh
O=C(NCC1CCCO1)c1cccc(Br)c1 (stereo not given)	-480	0.32	0	i	-0.89
CCc1c(C)sc(NC(=S)N2CC(C)OC(C)C2)c1C(=O)OC (stereo not given)	nt	-1.5	0	i	-0.75
C/C(=N\N1CCN(C)CC1)c1ccc(Cl)c(Cl)c1	nt	-0.54	0	i	-1.3
COc1ccc(CCN=C(N)NS(=O)(=O)c2ccc(C)cc2)cc1OC	13	-0.92	0	i	-0.23
Cc1ccc(NC(=O)CNc2ccc(OC(C)C)cc2)c(C)c1	75*	nt	0	i	0.13
Cc1c(CCO)sc[n+]1CC(=O)OCCC12CC3CC(CC(C3)C1)C2	67*	0.17	2	i	-0.37
Fc1cccc(F)c1CSc1nc2ccccc2[nH]1	75*	-0.51	1	i	-0.64

Screening data as filed in PubChem BioAssay.
